Source: ChEMBL document CHEMBL4002610, “Design, synthesis and biological activity evaluation of novel 2,6-difluorobenzamide derivatives through FtsZ inhibition” (2017)
≈ marks a conversion by molar mass, not a printed value. Calls of active or inactive are those of the source. The rule behind the calls is not given here.

Experiments:
Staphylococcus aureus [1] = assay: Antibacterial activity against Staphylococcus aureus ATCC 25923 after 24 hrs by broth microdilution method; format: functional; details: ATCC 25923, 24 h
Procedure, shortened: (§1)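 MIC by standard broth microdilution per NCCLS guidance. Strain panel: B. subtilis ATCC9372 and S. aureus ATCC25923 as standard susceptible strains, S. aureus ATCC29213 as […], S. pyogenes PS as penicillin-susceptible, S. pneumoniae ATCC49619 as standard susceptible, alongside Gram-negative strains.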

Staphylococcus aureus [2] = assay: Antibacterial activity against penicillin-resistant Staphylococcus aureus clinical isolate after 24 hrs by broth microdilution method; format: functional
[3] = target: T1, Cell division protein FtsZ (Staphylococcus aureus) (UniProt P0A031); assay: Inhibition of FtsZ in Staphylococcus aureus ATCC 25923 assessed as decrease in cell division by measuring lowest compound concentration at which bacterial ballooning is observed after 5 hrs by phase-contrast light microscopy
T1 sequence (whole entry): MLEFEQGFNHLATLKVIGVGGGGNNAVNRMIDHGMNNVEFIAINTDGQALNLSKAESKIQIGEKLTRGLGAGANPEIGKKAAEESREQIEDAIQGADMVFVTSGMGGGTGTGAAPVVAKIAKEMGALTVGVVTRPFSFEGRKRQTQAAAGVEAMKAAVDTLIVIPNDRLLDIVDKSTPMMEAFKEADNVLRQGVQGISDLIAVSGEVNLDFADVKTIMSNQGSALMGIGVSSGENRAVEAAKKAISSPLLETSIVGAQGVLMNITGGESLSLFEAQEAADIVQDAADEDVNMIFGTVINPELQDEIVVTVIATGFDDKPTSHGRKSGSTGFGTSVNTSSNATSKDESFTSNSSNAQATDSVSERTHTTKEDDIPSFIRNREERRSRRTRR
Procedure, shortened: (§2)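 Cell division inhibition scored by cell morphology under phase-contrast light microscopy. B. subtilis ATCC9372, E. coli ATCC25922 and S. aureus ATCC25923 were exposed to compound. The lowest concentration giving filamentation (B. subtilis, E. coli) or ballooning (S. aureus) was recorded as the cell division inhibitory concentration.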

[4] = tested on: Escherichia coli ATCC 25922; assay: Inhibition of FtsZ in Escherichia coli ATCC 25922 assessed as decrease in cell division by measuring lowest compound concentration at which bacterial filamentation is observed after 5 hrs by phase-contrast light microscopy; procedure, shortened: as §2
Staphylococcus aureus [5] = assay: Antibacterial activity against Staphylococcus aureus ATCC 29213 after 24 hrs by broth microdilution method; format: functional; details: ATCC 29213, 24 h; procedure, shortened: as §1
Streptococcus pneumoniae = assay: Antibacterial activity against Streptococcus pneumoniae ATCC 49619 after 24 hrs by broth microdilution method; format: functional; details: ATCC 49619, 24 h; procedure, shortened: as §1
[6] = target: T1, Cell division protein FtsZ (Staphylococcus aureus); assay: Inhibition of FtsZ in Staphylococcus aureus ATCC 25923 assessed as decrease in cell division by measuring cell morphology at 2048 to 4096 ug/ml after 5 hrs by phase-contrast light microscopy
Escherichia coli = assay: Antibacterial activity against Escherichia coli ATCC 25922 after 24 hrs by broth microdilution method; format: functional; details: ATCC 25922, 24 h; procedure, shortened: as §1
Bacillus subtilis [7] = assay: Antibacterial activity against Bacillus subtilis ATCC 9372 after 24 hrs by broth microdilution method; format: functional; details: ATCC 9372, 24 h; procedure, shortened: as §1
Streptococcus pyogenes = assay: Antibacterial activity against penicillin-susceptible Streptococcus pyogenes after 24 hrs by broth microdilution method; format: functional; procedure, shortened: as §1
Pseudomonas aeruginosa = assay: Antibacterial activity against Pseudomonas aeruginosa ATCC 27853 after 24 hrs by broth microdilution method; format: functional; details: ATCC 27853, 24 h; procedure, shortened: as §1
Bacillus subtilis [8] = assay: Inhibition of FtsZ in Bacillus subtilis ATCC 9372 assessed as decrease in cell division by measuring cell morphology at 2048 to 4096 ug/ml after 5 hrs by phase-contrast light microscopy
Bacillus subtilis [9] = assay: Inhibition of FtsZ in Bacillus subtilis ATCC 9372 assessed as decrease in cell division by measuring lowest compound concentration at which bacterial filamentation is observed after 5 hrs by phase-contrast light microscopy; procedure, shortened: as §2

| SMILES | MIC (Staphylococcus aureus [1]) [µg/mL] | MIC (Staphylococcus aureus [2]) [µg/mL] | INH [3] [µg/mL] | INH [4] [µg/mL] | MIC (Staphylococcus aureus [5]) [µg/mL] | MIC (Streptococcus pneumoniae) [µg/mL] | inhibition [6] | MIC (Escherichia coli) [µg/mL] | MIC (Bacillus subtilis [7]) [µg/mL] | MIC (Streptococcus pyogenes) [µg/mL] | MIC (Pseudomonas aeruginosa) [µg/mL] | inhibition (Bacillus subtilis [8]) | INH (Bacillus subtilis [9]) [µg/mL] |
| --- | --- | --- | --- | --- | --- | --- | --- | --- | --- | --- | --- | --- | --- |
| NC(=O)c1c(F)ccc(OCCCCn2cnc3cc([N+](=O)[O-])ccc32)c1F | 1020 (≈ 2620 µM) | 512 (≈ 1310 µM) | 512 | 256 | 256 (≈ 656 µM) | 128 (≈ 328 µM) | inactive | 512 (≈ 1310 µM) | 64 (≈ 164 µM) | 256 (≈ 656 µM) | 512 (≈ 1310 µM) | inactive |  |
| NC(=O)c1c(F)ccc(OCCn2cnc3ccccc32)c1F | 1020 (≈ 3230 µM) | 1020 (≈ 3230 µM) |  | 256 | 512 (≈ 1610 µM) | 512 (≈ 1610 µM) | inactive | 512 (≈ 1610 µM) | 1020 (≈ 3230 µM) | 1020 (≈ 3230 µM) | 1020 (≈ 3230 µM) | inactive |  |
| NC(=O)c1c(F)ccc(OCCCCCn2cnc3ccccc32)c1F | 512 (≈ 1420 µM) | 512 (≈ 1420 µM) |  | 512 | 512 (≈ 1420 µM) | 512 (≈ 1420 µM) | inactive | 1020 (≈ 2850 µM) | 512 (≈ 1420 µM) | 1020 (≈ 2850 µM) | 512 (≈ 1420 µM) | inactive |  |
| NC(=O)c1c(F)ccc(OCCCn2cnc3ccccc32)c1F | 1020 (≈ 3090 µM) | 1020 (≈ 3090 µM) | 256 | 512 | 512 (≈ 1550 µM) | 512 (≈ 1550 µM) |  | 512 (≈ 1550 µM) | 1020 (≈ 3090 µM) | 1020 (≈ 3090 µM) | 512 (≈ 1550 µM) |  | 512 |
| NC(=O)c1c(F)ccc(OCCCCn2cnc3ccccc32)c1F | 1020 (≈ 2970 µM) | 1020 (≈ 2970 µM) |  | 512 | 512 (≈ 1480 µM) | 512 (≈ 1480 µM) | inactive | 1020 (≈ 2970 µM) | 512 (≈ 1480 µM) | 1020 (≈ 2970 µM) | 512 (≈ 1480 µM) | inactive |  |
| NC(=O)c1c(F)ccc(OCCCCCl)c1F | 8 (≈ 30.3 µM) | 8 (≈ 30.3 µM) | 4 | 64 | 8 (≈ 30.3 µM) | 128 (≈ 485 µM) |  | 128 (≈ 485 µM) | 4 (≈ 15.2 µM) | 64 (≈ 243 µM) | 128 (≈ 485 µM) |  | 2 |
| CC(C)Oc1ccc(F)c(C(N)=O)c1F | 256 (≈ 1190 µM) | 256 (≈ 1190 µM) | 128 | 64 | 256 (≈ 1190 µM) | 128 (≈ 595 µM) |  | 256 (≈ 1190 µM) | 256 (≈ 1190 µM) | > 128 | 128 (≈ 595 µM) |  | 128 |
| NC(=O)c1c(F)ccc(OC2CCCCC2)c1F | 128 (≈ 501 µM) | 256 (≈ 1000 µM) | 128 | 64 | 256 (≈ 1000 µM) | 128 (≈ 501 µM) |  | 128 (≈ 501 µM) | 64 (≈ 251 µM) | > 128 | 128 (≈ 501 µM) |  | 64 |
| NC(=O)c1c(F)ccc(OCCCCCCl)c1F | 16 (≈ 57.6 µM) | 16 (≈ 57.6 µM) | 16 | 64 | 32 (≈ 115 µM) | 128 (≈ 461 µM) |  | 128 (≈ 461 µM) | 4 (≈ 14.4 µM) | 64 (≈ 230 µM) | 128 (≈ 461 µM) |  | 2 |
| NC(=O)c1c(F)ccc(OCCCCCCn2cnc3ccccc32)c1F | 512 (≈ 1370 µM) | 1020 (≈ 2740 µM) | 128 | 256 | 256 (≈ 686 µM) | 256 (≈ 686 µM) |  | 512 (≈ 1370 µM) | 256 (≈ 686 µM) | 512 (≈ 1370 µM) | 512 (≈ 1370 µM) |  | 128 |
| NC(=O)c1c(F)ccc(OCCCCCCn2cnc3cc([N+](=O)[O-])ccc32)c1F | 1020 (≈ 2450 µM) | 1020 (≈ 2450 µM) |  | 256 | 512 (≈ 1220 µM) | 256 (≈ 612 µM) | inactive | 512 (≈ 1220 µM) | 1020 (≈ 2450 µM) | 512 (≈ 1220 µM) | 512 (≈ 1220 µM) |  | 64 |
| NC(=O)c1c(F)ccc(OCCBr)c1F | 16 (≈ 57.1 µM) | 32 (≈ 114 µM) | 16 | 32 | 64 (≈ 229 µM) | > 128 |  | 128 (≈ 457 µM) | 16 (≈ 57.1 µM) | 64 (≈ 229 µM) | 128 (≈ 457 µM) |  | 2 |
| NC(=O)c1c(F)ccc(OCc2nc3ccccc3[nH]2)c1F | 1020 (≈ 3380 µM) | 1020 (≈ 3380 µM) | 512 | 128 | 512 (≈ 1690 µM) | 256 (≈ 844 µM) |  | 256 (≈ 844 µM) | 1020 (≈ 3380 µM) | 1020 (≈ 3380 µM) | 256 (≈ 844 µM) | inactive |  |
| CCC(C)Oc1ccc(F)c(C(N)=O)c1F (stereo unspecified) | 64 (≈ 279 µM) | 128 (≈ 558 µM) | 32 | 64 | 128 (≈ 558 µM) | 128 (≈ 558 µM) |  | 128 (≈ 558 µM) | 128 (≈ 558 µM) | > 128 | 128 (≈ 558 µM) |  | 128 |
| NC(=O)c1c(F)ccc(OCCCCl)c1F | 16 (≈ 64.1 µM) | 32 (≈ 128 µM) | 32 | 64 | 32 (≈ 128 µM) | > 128 |  | 128 (≈ 513 µM) | 32 (≈ 128 µM) | 128 (≈ 513 µM) | 128 (≈ 513 µM) |  | 16 |
